One may read the IC50 as the concentration that gives 50% inhibition.

Active and inactive are the calls of the source. The rule behind the calls is not given here.

We go through one molecule from ChEMBL document CHEMBL4622964, “Designing Dihydrofolate Reductase Inhibitors as X-ray Radiosensitizers to Reverse Radioresistance of Cervical Cancer” (ACS Med Chem Lett, 2020).

Data set [1] can be described thus: Toxicity in BALB/c mouse xenografted with human HeLa cells assessed as heart damage at 4 mg/kg, iv administered for every 3 days for 21 days and measured after 24 hrs post last dose in presence of 4 Gy X-ray irradiation by H and E staining based light microscopic analysis. The conditions noted are these: in vivo. Type of data set: organism-based. The essentials:
(§1)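 HeLa-tumor-bearing nude mice dosed at 4 mg/kg iv every 3 days for 21 days, alone or with X-rays; euthanized 24 h after last injection; heart, liver, lungs, kidneys and spleen sectioned and stained with H&E.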
For orientation: Xenograft models place foreign cells or tissue in a host animal.

Data set [2] can be described thus: Toxicity in BALB/c mouse xenografted with human HeLa cells assessed as liver damage by measuring effect on ALT level at 4 mg/kg, iv administered every 3 days for 21 days. Type of data set: organism-based. The note with it: in vivo. The essentials:
(§2)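 HeLa xenograft nude mice dosed at 4 mg/kg iv every 3 days over 21 days, alone or with X-rays; blood collected 24 h after last injection for serum biochemistry: ALT, AST (liver), BUN and uric acid (kidney).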

Data set [3] has as its system HeLa. Nature of the data set: Induction of apoptosis in human HeLa cells assessed as caspase-8 activation at 1 uM using […] as substrate after 12 hrs in presence of 4 Gy X-ray radiation by fluorescence based assay relative to control. Type of data set: functional. An outline of the steps:
(§3)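 Caspase-3 and caspase-8 activities were measured in HeLa cells after 12 h at 1 μM, without or with 4 Gy X-rays. Mean ± SD of three independent experiments.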

Data set [4] is described as follows: Drug localization in lysosome of human HeLa cells at 20 uM after 4 hrs by LysoTracker/DAPI staining based fluorescence microscopic analysis. Type of data set: ADME, subcellular. An outline of the steps: (§4)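 HeLa cells pretreated with 20 μM compound; LysoTracker added 2 h and DAPI 30 min before each time point; compound green fluorescence (emission about 510 nm) overlaid with lysosome (red) and nucleus under fluorescence microscope.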

Data set [5] deals with HeLa. The experiment in a line: Induction of reactive oxygen species generation in human HeLa cells incubated with DHE for 30 mins and measured up to 30 mins in presence of 4 Gy X-ray radiation by fluorescence microscopic analysis. Type of data set: functional, cell-based. The essentials: (§5)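 HeLa cells pretreated with compound, with or without 4 Gy X-rays, then incubated with dihydroethidium for 30 min; red superoxide-derived fluorescence imaged by fluorescence microscopy, with observation continued over a further 30 min.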

A further data set addresses T1, Dihydrofolate reductase (Homo sapiens, UniProt P00374).
T1 sequence (P00374 whole entry): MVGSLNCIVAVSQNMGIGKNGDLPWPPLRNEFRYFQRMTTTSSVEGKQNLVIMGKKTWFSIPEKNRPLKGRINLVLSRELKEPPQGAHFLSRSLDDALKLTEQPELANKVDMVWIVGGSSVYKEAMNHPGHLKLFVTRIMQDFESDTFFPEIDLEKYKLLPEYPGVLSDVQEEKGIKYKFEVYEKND
Nature of the data set: Inhibition of recombinant human DHFR using dihydrofolate as substrate in presence of NADPH.

Data set [6] concerns HeLa. The experiment in a line: Induction of cell cycle arrest in human HeLa cells assessed as accumulation at G2/M phase at 1 uM after 48 hrs in presence of 4 Gy X-ray radiation by propidium iodide staining based flow cytometric analysis (reference value: 40.4%). Format: functional.
Data set [7] in a line: Safety index, ratio of IC50 for cytotoxicity against human Ect1 cells assessed as reduction in cell viability to IC50 for antiproliferative activity against human HeLa cells assessed as reduction in cell viability incubated for 12 hrs by MTT assay. Type of data set: toxicity, cell-based. The note with it: Ect1 cells versus HeLa cells, read-out: Ratio IC50. The essentials:
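Safe index SI0 from MTT assay without irradiation: IC50 in Ect1/E6E7 normal ectocervical cells divided by IC50 in HeLa cells.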

Data set [8] has as its system HeLa. The experiment in a line: Induction of mitochondrial dysfunction in human HeLa cells assessed as change in mitochondrial membrane potential at 1 uM incubated for 24 hrs by JC1 staining based flow cytometry (reference value: 1.3%). Format: functional. The essentials:
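Mitochondrial membrane potential was assessed by JC-1 flow cytometry in HeLa cells treated at 1 μM without or with 4 Gy X-rays. Green fluorescence gives the proportion of cells with lost ΔΨm.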
In general terms: In flow cytometry, cells or beads pass a laser one at a time.

For data set [9], the system named is HeLa. Nature of the data set: Induction of cell cycle arrest in human HeLa cells assessed as accumulation at SubG1 phase at 1 uM after 48 hrs in presence of 4 Gy X-ray radiation by propidium iodide staining based flow cytometric analysis (reference value: […]). Format: functional.
Data set [10] concerns HeLa. The experiment in a line: Induction of reactive oxygen species generation in human HeLa cells incubated with DHE for 30 mins and measured up to 30 mins by fluorescence microscopic analysis. Format: functional, cell-based. An outline of the steps: as §5
Data set [11] concerns HeLa. Nature of the data set: Induction of cell cycle arrest in human HeLa cells assessed as accumulation at S phase at 1 uM after 48 hrs in presence of 4 Gy X-ray radiation by propidium iodide staining based flow cytometric analysis (reference value: 31%). Format: functional.
Data set [12] relates to HeLa. The experiment in a line: Antitumor activity against human HeLa cells xenografted in BALB/c mouse at 4 mg/kg, iv administered for every 3 days for 21 days. Format: functional, organism-based. An outline of the steps:
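Nude mice bearing HeLa tumors; compound by tail-vein injection every 3 days over 21 days at 4 mg/kg, alone or combined with X-rays.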

Data set [13] can be described thus: Toxicity in BALB/c mouse xenografted with human HeLa cells assessed as liver damage by measuring effect on AST level at 4 mg/kg, iv administered every 3 days for 21 days in presence of 4 Gy X-ray irradiation. The conditions noted are these: in vivo. Format: organism-based. An outline of the steps: as §2
The nature of data set [14]: Toxicity in BALB/c mouse xenografted with human HeLa cells assessed as liver damage at 4 mg/kg, iv administered for every 3 days for 21 days and measured after 24 hrs post last dose by H and E staining based light microscopic analysis. Type of data set: organism-based. The note with it: in vivo. The essentials: as §1
In data set [15] the test system is HeLa. Nature of the data set: Induction of apoptosis in human HeLa cells assessed as caspase-3 activation at 1 uM using Ac-DEVD-AMC as substrate after 12 hrs by fluorescence based assay relative to control. Type of data set: functional. The essentials:
as §3

Data set [16] can be described thus: Toxicity in BALB/c mouse xenografted with human HeLa cells assessed as body weight loss at 4 mg/kg, iv administered for every 3 days and measured after 21 days in presence of 4 Gy X-ray irradiation. Type of data set: organism-based. The note with it: in vivo, 504 h. An outline of the steps:
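HeLa-tumor-bearing nude mice given compound at 4 mg/kg by tail-vein injection every 3 days, alone or with X-rays; body weight recorded across 21 days.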

Data set [17] can be described thus: Drug localization in cytoplasm of human HeLa cells at 20 uM after 8 hrs by LysoTracker/DAPI staining based fluorescence microscopic analysis. Format: ADME, subcellular. The essentials: as §4
Data set [18] concerns HeLa. The experiment in a line: Induction of ROS generation in human HeLa cells by DHE fluorescent dye based microplate reader analysis relative to control. Format: functional. The essentials: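 Intracellular ROS in HeLa cells were measured with the dihydroethidium probe, whose superoxide-oxidised product fluoresces red. Cells were treated with or without 4 Gy X-rays, then incubated with DHE. Fluorescence was read on a microplate reader and expressed as % of untreated cells.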

A short description of data set [19]: Ratio of IC50 for cytotoxicity against human Ect1 cells assessed as reduction in cell viability by MTT assay to cytotoxicity against human Ect1 cells assessed as reduction in cell viability in presence of 4 Gy irradiation by MTT assay. Type of data set: cell-based. The conditions noted are these: read-out: Ratio IC50. An outline of the steps:
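MTT viability assay on Ect1/E6E7 normal ectocervical cells and HeLa cells, with 0 or 4 Gy X-rays. SER = IC50(0 Gy)/IC50(4 Gy) in the same line; safe index SI4 = IC50 Ect1/E6E7 + 4 Gy divided by IC50 HeLa + 4 Gy.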

The nature of data set [20]: Toxicity in BALB/c mouse xenografted with human HeLa cells assessed as liver damage by measuring effect on AST level at 4 mg/kg, iv administered every 3 days for 21 days. Format: organism-based. The note with it: in vivo. The essentials:
as §2

As for `Nc1nc(N)c2nc3c(nc2n1)-c1cccc2cccc-3c12`, the Activity result is “Non-Toxic” in [1]; “Non-Toxic” in data set [2]; 129% in the data set on HeLa [3]; 36.2% in the data set on HeLa [6]; 6.8% in the data set with HeLa [8]; 30.2% with HeLa [9]. Further, the Activity was 16.1% in the data set with HeLa [11]; “Non-Toxic” in [13]; “Non-Toxic” in data set [14]; 121% with HeLa [15]; “Non-Toxic” in data set [16]; 132% with HeLa [18]. Further, the Activity entry in data set [20] was “Non-Toxic”. Also, the Drug uptake entry in data set [4] and in [17] was “Active” in each case. Moreover, the outcome in the data set with HeLa [5], in the data set with HeLa [10] and in the data set with HeLa [12] was Active. In addition, the 50% inhibitory concentration (IC50) at Dihydrofolate reductase stood at 810 nM. The selectivity ratio at 12 h in data set [7] was 3.3. In addition, in data set [19], the selectivity ratio stood at 2.2.
